{"data": "Assay results from different studies", "organism": "Aspergillus fumigatus", "observed": "microbial growth", "note": "Lines come from different studies, so protocols differ."}
{"Compound": "Clc1ccccc1C(c1ccccc1)(c1ccccc1)n1ccnc1", "test": "disc diffusion", "conditions": "20000 µg/mL", "measurement": "inhibition zone", "result": "22 mm"}
{"Compound": "C[C@@H]1[C@H](O)[C@@H](C)/C=C/C=C/C=C/C=C/C=C/C=C/C=C/[C@H](O[C@@H]2O[C@H](C)[C@@H](O)[C@H](N)[C@@H]2O)C[C@@H]2O[C@](O)(C[C@@H](O)C[C@@H](O)[C@H](O)CC[C@@H](O)C[C@@H](O)CC(=O)O[C@H]1C)C[C@H](O)[C@H]2C(=O)O", "system": "ATCC204305", "measurement": "IC50", "result": "860 nM"}
{"Compound": "O=C1NN=C(N=Cc2ccc(O)c(O)c2)C1=NNn1c(-c2ccccc2)nc2ccccc2c1=O", "test": "broth dilution", "measurement": "MIC", "result": "53.5 µM"}
{"Compound": "OC(Cn1cncn1)(Cn1cncn1)c1ccc(F)cc1F", "test": "broth dilution", "system": "MF5668", "measurement": "MIC", "result": "> 128 µg/mL"}
{"Compound": "C#CCCCCCCCCCCCC(O)CC(O)CO (stereo not shown)", "test": "resazurin", "system": "ATCC204305", "measurement": "IC50", "result": "> 200 µg/mL"}
{"Compound": "CC1=NN(CNC(=O)c2ccccc2)C(=O)C1=NNn1c(-c2ccccc2)nc2ccccc2c1=O", "test": "broth dilution", "measurement": "MIC", "result": "104 µM"}
{"Compound": "C=CCCCCCCCCCCCC(O)CC(O)CO (stereo not shown)", "test": "resazurin", "system": "ATCC204305", "measurement": "IC50", "result": "> 200 µg/mL"}
{"Compound": "C[C@@H]1[C@H](O)[C@@H](C)/C=C/C=C/C=C/C=C/C=C/C=C/C=C/[C@H](O[C@@H]2O[C@H](C)[C@@H](O)[C@H](N)[C@@H]2O)C[C@@H]2O[C@](O)(C[C@@H](O)C[C@@H](O)[C@H](O)CC[C@@H](O)C[C@@H](O)CC(=O)O[C@H]1C)C[C@H](O)[C@H]2C(=O)O", "test": "broth dilution", "system": "MF5668", "measurement": "MIC", "result": "0.5 µg/mL"}
{"Compound": "CC1=NN(CNC(=O)c2ccccn2)C(=O)C1=NNn1c(-c2ccccc2)nc2ccccc2c1=O", "test": "broth dilution", "measurement": "MIC", "result": "104 µM"}
{"Compound": "CCCCCCCCCCCCCC(O)CC(O)CO (stereo not shown)", "test": "resazurin", "system": "ATCC204305", "measurement": "IC50", "result": "> 200 µg/mL"}
